Measurements: ChEMBL document CHEMBL4732095, “Novel naphthylamide derivatives as dual-target antifungal inhibitors: Design, synthesis and biological evaluation” (Eur J Med Chem, 2021)
Activity calls are given as the source filed them. The calls are words filed in the database; no cut-off is given here.

Columns and labels:
Candida albicans [1] = assay: Antifungal activity against Candida albicans ATCC 10231 assessed as inhibition of microbial growth by NCCLS protocol based method; assay type: functional
How it was run: (§1)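 Broth MIC50 determined following NCCLS guidelines in Sabouraud medium, with fungal suspension in 24-well format. Compound tested at 0.0625, 0.125, 0.5, 1, 2, 4, 8 and 16 μg/mL. Plates cultured statically at 35 °C. MIC50 is the lowest concentration giving 50% growth inhibition. Naftifine and fluconazole served as positive controls.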

Nakaseomyces glabratus = assay: Antifungal activity against Candida glabrata ATCC 0001 assessed as inhibition of microbial growth by NCCLS protocol based method; assay type: functional; how it was run: as §1
Pichia kudriavzevii = assay: Antifungal activity against Candida krusei ATCC 6258 assessed as inhibition of microbial growth by NCCLS protocol based method; assay type: functional; how it was run: as §1
Candida tropicalis = assay: Antifungal activity against Candida tropicalis ATCC 1369 assessed as inhibition of microbial growth by NCCLS protocol based method; assay type: functional; how it was run: as §1
Candida albicans [2] = assay: Antifungal activity against fluconazole-resistant Candida albicans CaR assessed as inhibition of microbial growth by NCCLS protocol based method; assay type: functional
Candida albicans [3] = assay: Antifungal activity against fluconazole-resistant Candida albicans 632 assessed as inhibition of microbial growth by NCCLS protocol based method; assay type: functional
Candida albicans [4] = assay: Antifungal activity against fluconazole-resistant Candida albicans 904 assessed as inhibition of microbial growth by NCCLS protocol based method; assay type: functional
Candida albicans [5] = assay: Antifungal activity against Candida albicans ATCC SC5314 assessed as decrease in fungal cell density at 10 nM/mL by polarizing microscopy; assay type: functional, organism-based; details: dose 10.0 nmol/ml
How it was run: (§2)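 C. albicans ATCC SC5314 observed by polarizing microscopy over treatment time. Untreated, fluconazole- and naftifine-treated control groups were included. Cell density, dividing cells and cell fracture were assessed, with cell counts taken per field.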

Candida albicans [6] = assay: Antifungal activity against Candida albicans ATCC SC5314 assessed as reduction in cell division at 10 nM/mL by polarizing microscopy; assay type: functional, organism-based; details: dose 10.0 nmol/ml; how it was run: as §2
Candida albicans [7] = assay: Antifungal activity against Candida albicans ATCC SC5314 assessed as reduction in survival rate of fungal cells (reference value: 97%); assay type: functional
Candida albicans SC5314 [8] = assay: Inhibition of SE/CYP51 in Candida albicans ATCC SC5314 assessed as ergosterol level at 0.5 ug/ml incubated for 48 hrs by LC/MS analysis (reference value: 95.1 %); set-up: scale not given: the % may be the effect or the level left; details: dose 0.5 µg/ml
How it was run: (§3)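 C. albicans SC5314 cells exposed to compound at 0.125, 0.5 or 4 μg/mL for 48 h, alongside untreated, fluconazole and naftifine controls. Sterols (ergosterol, squalene, lanosterol, eburicol, unknown) analysed by LC-MS. Each component expressed as percentage of total sterols from peak area ratios.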

Candida albicans SC5314 [9] = assay: Inhibition of SE/CYP51 in Candida albicans ATCC SC5314 assessed as squalene level at 0.125 ug/ml incubated for 48 hrs by LC/MS analysis; set-up: scale not given: the % may be the effect or the level left; details: dose 0.125 µg/ml
How it was run: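 C. albicans ATCC SC5314 cells exposed to drug at 0.125, 0.5 or 4 μg/mL for 48 h, alongside an untreated control. Sterols were extracted and analysed by LC-MS. Ergosterol, squalene, lanosterol, eburicol and unknown sterols are each given as % of total sterols, calculated from the peak area ratio of each component.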

Candida albicans SC5314 [10] = assay: Inhibition of SE/CYP51 in Candida albicans ATCC SC5314 assessed as squalene level at 4 ug/ml incubated for 48 hrs by LC/MS analysis; set-up: scale not given: the % may be the effect or the level left; details: dose 4.0 µg/ml; how it was run: as §3
Candida albicans SC5314 [11] = assay: Inhibition of SE/CYP51 in Candida albicans ATCC SC5314 assessed as lanosterol level at 0.5 ug/ml incubated for 48 hrs by LC/MS analysis; set-up: scale not given: the % may be the effect or the level left; details: dose 0.5 µg/ml; how it was run: as §3
Candida albicans SC5314 [12] = assay: Inhibition of SE/CYP51 in Candida albicans ATCC SC5314 assessed as eburicol level at […] ug/ml incubated for 48 hrs by LC/MS analysis (reference value: 1.4 %); set-up: scale not given: the % may be the effect or the level left; details: dose 0.125 µg/ml
Candida albicans SC5314 [13] = assay: Inhibition of SE/CYP51 in Candida albicans ATCC SC5314 assessed as eburicol level at 0.5 ug/ml incubated for 48 hrs by LC/MS analysis (reference value: 1.4 %); set-up: scale not given: the % may be the effect or the level left; details: dose 0.5 µg/ml; how it was run: as §3
Candida albicans SC5314 [14] = assay: Inhibition of SE/CYP51 in Candida albicans ATCC SC5314 assessed as eburicol level at 4 ug/ml incubated for 48 hrs by LC/MS analysis (reference value: 1.4 %); set-up: scale not given: the % may be the effect or the level left; details: dose 4.0 µg/ml; how it was run: as §3
Candida albicans SC5314 [15] = assay: Inhibition of SE/CYP51 in Candida albicans ATCC SC5314 assessed as unknown sterol level at […] ug/ml incubated for 48 hrs by LC/MS analysis (reference value: 3.5 %); set-up: scale not given: the % may be the effect or the level left; details: dose 0.125 µg/ml
Candida albicans SC5314 [16] = assay: Inhibition of SE/CYP51 in Candida albicans ATCC SC5314 assessed as unknown sterol level at 4 ug/ml incubated for 48 hrs by LC/MS analysis (reference value: 3.5 %); set-up: scale not given: the % may be the effect or the level left; details: dose 4.0 µg/ml; how it was run: as §3
[17] = Stability in human plasma assessed as compound remaining incubated for 60 mins; assay type: ADME, cell-free; details: read-out: Stabilty
How it was run: (§4)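 Compound incubated in human plasma. Percent remaining measured at 60 and 120 min.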

[18] = Stability in human plasma assessed as compound remaining incubated for 120 mins; assay type: ADME, cell-free; details: read-out: Stabilty; how it was run: as §4
[19] = Toxicity in mouse infected with Candida albicans SC5314 assessed as change in body weight administered via abdomen for 7 days; details: in vivo, ip, 168 h, time 7 day
How it was run: (§5)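 Mice infected with C. albicans SC5314 by subcutaneous abdominal injection, then randomized into saline, and two compound-treated groups. Treatment given by abdominal injection for 7 days, with body weight monitored. Heart, liver, spleen, lung, kidney and infected abdominal tissue harvested for H&E histology.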

Candida albicans [20] = assay: In vivo antifungal activity against Candida albicans SC5314 infected in mouse assessed as uniform cell distribution injected via abdomen for 7 days by H and E staining based histological analysis; assay type: functional, organism-based; details: time 7.0 day; how it was run: as §5
Candida albicans [21] = assay: In vivo antifungal activity against Candida albicans infected in mouse assessed as disappearance of cell nuclear aggregation injected via abdomen for 7 days by H and E staining based histological analysis; assay type: functional, organism-based; details: SC5314, time 7.0 day; how it was run: as §5
[22] = Toxicity in mouse infected with Candida albicans SC5314 assessed as change in heart morphology administered via abdomen for 7 days by H and E staining based histological analysis; details: in vivo, ip, 168 h, time 7 day; how it was run: as §5
[23] = Toxicity in mouse infected with Candida albicans SC5314 assessed as change in liver morphology administered via abdomen for 7 days by H and E staining based histological analysis; details: in vivo, ip, 168 h, time 7 day; how it was run: as §5
[24] = Toxicity in mouse infected with Candida albicans SC5314 assessed as change in spleen morphology administered via abdomen for 7 days by H and E staining based histological analysis; details: in vivo, ip, 168 h, time 7 day; how it was run: as §5
[25] = Hepatotoxicity in mouse infected with Candida albicans SC5314 assessed as effect on alanine aminotransferase level in plasma administered via abdomen for 7 days (reference value: 105 +/- 8.3 IU/L); assay type: toxicity; details: ip, 168 h, time 7 day
[26] = Renal toxicity in mouse infected with Candida albicans SC5314 assessed as effect on blood urea nitrogen level administered via abdomen for 7 days (reference value: 6.8 +/-0.4 mmol/L); details: in vivo, ip, 168 h, time 7 day
[27] = target: Lanosterol 14-alpha demethylase (Candida albicans (strain SC5314 / ATCC MYA-2876) (Yeast), UniProt P10613); assay: Inhibition of Candida albicans ATCC SC5314 CYP51 incubated for 30 mins by HPLC method
Sequence of Lanosterol 14-alpha demethylase (P10613 whole entry): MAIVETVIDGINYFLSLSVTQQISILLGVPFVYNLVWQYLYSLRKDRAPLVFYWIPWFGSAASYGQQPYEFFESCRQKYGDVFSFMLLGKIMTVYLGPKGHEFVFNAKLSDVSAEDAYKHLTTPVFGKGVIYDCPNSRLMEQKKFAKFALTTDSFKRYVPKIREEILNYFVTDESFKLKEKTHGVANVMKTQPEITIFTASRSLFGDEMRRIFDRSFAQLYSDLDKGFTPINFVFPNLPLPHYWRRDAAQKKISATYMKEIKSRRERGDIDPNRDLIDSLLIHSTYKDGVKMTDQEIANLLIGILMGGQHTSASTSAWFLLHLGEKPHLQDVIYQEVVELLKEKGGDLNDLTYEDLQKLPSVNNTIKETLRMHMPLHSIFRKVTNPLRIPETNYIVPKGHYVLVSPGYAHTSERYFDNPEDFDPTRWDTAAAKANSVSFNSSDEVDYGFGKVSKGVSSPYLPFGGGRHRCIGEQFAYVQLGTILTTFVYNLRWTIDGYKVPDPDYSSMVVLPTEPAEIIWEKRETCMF

O=C(NC(Cn1ccnc1)C(=O)NCc1ccncc1)c1ccc2ccccc2c1 (stereo not given)
MIC50 (Candida albicans [1]): 0.25 µg/mL | MIC50 (Nakaseomyces glabratus): 0.125 µg/mL | MIC50 (Pichia kudriavzevii): 0.25 µg/mL | MIC50 (Candida tropicalis): 0.25 µg/mL | MIC50 (Candida albicans [2]): 8 µg/mL | MIC50 (Candida albicans [3]): 8 µg/mL | MIC50 (Candida albicans [4]): > 16 µg/mL | Activity (Candida albicans [5]): Active | Activity (Candida albicans [6]): Active | Activity (Candida albicans [7]): 16% | Activity (Candida albicans SC5314 [8]): 35.6% | Activity (Candida albicans SC5314 [9]): 9.2% | Activity (Candida albicans SC5314 [10]): 20.5% | Activity (Candida albicans SC5314 [11]): 7.2% | Activity (Candida albicans SC5314 [12]): 13.6% | Activity (Candida albicans SC5314 [13]): 37.9% | Activity (Candida albicans SC5314 [14]): 49.3% | Activity (Candida albicans SC5314 [15]): 5% | Activity (Candida albicans SC5314 [16]): 6.1% | remaining at 1 h [17]: 94.5% | remaining at 2 h [18]: 91.6% | Activity [19]: Non-Toxic | Activity (Candida albicans [20]): Active | Activity (Candida albicans [21]): Active | Activity [22]: Non-Toxic | Activity [23]: Non-Toxic | Activity [24]: Non-Toxic | Activity [25]: 102 IU/L | Activity [26]: 7.3 mmol/L | IC50 [27]: 1150 nM

CC(NC(=O)c1cccc2ccccc12)C(=O)NC(Cn1ccnc1)C(=O)c1ccccc1 (stereo not given)
MIC50 (Candida albicans [1]): 0.125 µg/mL | MIC50 (Nakaseomyces glabratus): 0.25 µg/mL | MIC50 (Pichia kudriavzevii): 0.25 µg/mL | MIC50 (Candida tropicalis): 0.125 µg/mL | MIC50 (Candida albicans [2]): 4 µg/mL | MIC50 (Candida albicans [3]): 8 µg/mL | MIC50 (Candida albicans [4]): 4 µg/mL | Activity (Candida albicans [5]): Active | Activity (Candida albicans [6]): Active | Activity (Candida albicans [7]): 11% | Activity (Candida albicans SC5314 [8]): 29.9% | Activity (Candida albicans SC5314 [9]): 7.9% | Activity (Candida albicans SC5314 [10]): 27.9% | Activity (Candida albicans SC5314 [11]): 8.7% | Activity (Candida albicans SC5314 [12]): 17.5% | Activity (Candida albicans SC5314 [13]): 34% | Activity (Candida albicans SC5314 [14]): 42.6% | Activity (Candida albicans SC5314 [15]): 5.4% | Activity (Candida albicans SC5314 [16]): 6.2% | remaining at 1 h [17]: 96.3% | remaining at 2 h [18]: 92.1% | Activity [19]: Non-Toxic | Activity (Candida albicans [20]): Active | Activity (Candida albicans [21]): Active | Activity [22]: Non-Toxic | Activity [23]: Non-Toxic | Activity [24]: Non-Toxic | Activity [25]: 106 IU/L | Activity [26]: 6.4 mmol/L | IC50 [27]: 537 nM
